Screening data (PubChem BioAssay)
Arrestin-AP2 inh: blocks beta-arrestin peptide binding to AP2 adaptin; 340,000 tested, 0.31% active; FITC-arrestin peptide / GST-AP2 beads, flow cytometry; AP2 beta2 appendage carries R879A mutation; inhibition, % at 10 µM;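 active means inhibition above a set limit, near 3 SD of compounds lacking own fluorescence, cut at about 54% in these data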
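System: GST-AP2 R879A glutathione beads | Also added: FITC-arrestin peptide, 50 nM | Times: 12 min plus 1 h, RT | Signal: Bead flow cytometry, FITC channel | Buffer or medium: PBS with 0.05% Tween 20 and 0.1% BSA | Read-out basis: Percent drop in bead-associated FITC signal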
sPLA2-III inh: Inhibits HGIII-sPLA2 liposome hydrolysis, primary screen. Q9NZ20. QFRET BODIPY PC-A2 liposome hydrolysis, fluorescence. inhibition, % at 12.2 µM. 370,000 tested, 0.56% active. AID 743126;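 active means inhibition above mean plus 3 SD of compounds lying within the high and low control bounds, cut at about 19% in these data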
procasp7 counter: activates human procaspase-7, counter-screen for procaspase-3 activators; P55210; recombinant procaspase-7, Ac-DEVD-pNA absorbance 405 nm; D23A/D198A/D206A triple mutant, cannot self-cleave; scale: DMSO 0, 5 µM enzyme 100; activation, % at 8.5 µM; 330,000 tested, 0.093% active; AID 463210;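 active means percent activation above the screen-wide mean plus 3 SD, cut at about 25% in these data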
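Assay system: Uncleavable procaspase-7 mutant enzyme; Input: 2 µM procaspase-7 mutant as dispensed; Also added: DEVD-pNA substrate; Medium: Zinc-free HEPES pH 7.4 with 300 mM NaCl, 0.01% Triton X-100; Timing: 1 h compound preincubation, 2 h substrate cleavage, 25 °C; Measured by: Epi-absorbance of released pNA at 405 nm, two timepoints.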
PLC-beta3 inh: blocks human PLC-beta3 enzyme activity | Q01970 | inhibition, % at 12.2 µM | Purified PLC-beta3, fluorogenic substrate, fluorescence | AID 720704 | 370,000 tested, 0.18% active; in the data active means inhibition above about 11%
Target sequence (Q01970 whole entry, looked up): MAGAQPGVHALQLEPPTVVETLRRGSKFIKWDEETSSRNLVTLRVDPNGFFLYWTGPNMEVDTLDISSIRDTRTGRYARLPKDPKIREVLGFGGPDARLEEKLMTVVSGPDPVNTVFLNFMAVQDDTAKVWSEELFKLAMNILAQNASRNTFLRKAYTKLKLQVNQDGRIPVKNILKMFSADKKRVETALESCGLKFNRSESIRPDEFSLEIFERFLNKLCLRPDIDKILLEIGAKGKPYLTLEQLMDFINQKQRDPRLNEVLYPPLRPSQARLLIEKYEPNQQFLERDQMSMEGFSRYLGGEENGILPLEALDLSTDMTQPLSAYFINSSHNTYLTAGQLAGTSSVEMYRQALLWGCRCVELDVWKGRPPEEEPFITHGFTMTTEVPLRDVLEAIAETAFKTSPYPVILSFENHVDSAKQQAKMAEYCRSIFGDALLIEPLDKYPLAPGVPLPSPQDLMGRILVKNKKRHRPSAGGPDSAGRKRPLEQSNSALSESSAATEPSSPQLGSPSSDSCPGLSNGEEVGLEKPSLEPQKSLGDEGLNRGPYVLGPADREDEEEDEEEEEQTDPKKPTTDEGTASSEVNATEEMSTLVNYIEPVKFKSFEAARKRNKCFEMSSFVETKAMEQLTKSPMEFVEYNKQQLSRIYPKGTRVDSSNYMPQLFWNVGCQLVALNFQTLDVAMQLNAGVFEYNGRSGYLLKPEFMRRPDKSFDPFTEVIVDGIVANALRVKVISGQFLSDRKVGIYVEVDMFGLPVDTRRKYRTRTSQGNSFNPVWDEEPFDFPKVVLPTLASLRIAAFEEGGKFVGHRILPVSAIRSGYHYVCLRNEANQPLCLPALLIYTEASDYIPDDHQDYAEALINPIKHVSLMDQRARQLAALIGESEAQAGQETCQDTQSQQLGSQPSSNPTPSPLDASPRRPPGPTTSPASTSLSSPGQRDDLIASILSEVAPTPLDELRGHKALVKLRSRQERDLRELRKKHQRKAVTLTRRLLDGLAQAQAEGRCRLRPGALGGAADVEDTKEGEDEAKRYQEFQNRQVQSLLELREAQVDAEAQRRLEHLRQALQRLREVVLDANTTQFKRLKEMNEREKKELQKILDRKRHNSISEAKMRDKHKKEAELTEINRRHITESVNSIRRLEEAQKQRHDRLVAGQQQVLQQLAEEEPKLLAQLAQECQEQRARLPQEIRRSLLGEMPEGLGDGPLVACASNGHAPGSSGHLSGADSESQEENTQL
PLCg1 inh: inhibitors of human phospholipase C gamma1; P19174; purified PLC-gamma1, fluorogenic substrate, fluorescence; inhibition, % at 12.2 µM; 370,000 tested, 0.84% active
procasp3 activ: activators of human procaspase-3. activation, % at 8.5 µM. AID 463141. 330,000 tested, 0.11% active. recombinant procaspase-3 D3A, Ac-DEVD-pNA absorbance 405 nm;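 active means activation above the mean of all tested compounds plus 3 SD, cut at about 21% in these data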
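Technique: 405 nm absorbance of p-nitroaniline, reads at 0 and 120 min; Test system: Procaspase-3 D3A mutant; Incubation: 1 h enzyme-compound preincubation, then 2 h substrate reaction, 25 °C; Repeats: singlicate, each compound tested once; Benchmarks: low control DMSO wells, high control DMSO plus 5 µM PC-3 D3A.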
PLCgamma1 ctr: PLC-gamma1 inhibition, counter-screen for PLC-beta3 hits | shares compounds with PLCg1 inh | purified PLC-gamma1, fluorogenic substrate, fluorescence | inhibition, % at 12.3 µM | 3,300 tested, 3.1% active | AID 743258
PLCb3 confirm: human PLC-beta3 inhibition, confirmation. shares compounds with PLCg1 inh. purified PLC-beta3, fluorogenic substrate fluorescence. inhibition, % at 12.3 µM. 3,300 tested, 1% active. AID 743261; in the data active means inhibition above about 11%
hGIII sPLA2 conf: human GIII-sPLA2 inhibition, confirmation. shares compounds with sPLA2-III inh. recombinant hGIII-sPLA2, BODIPY PC-A2 QFRET fluorescence. inhibition, % at 12.2 µM. 2,000 tested, 34% active. AID 743280;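 active means mean inhibition across triplicates above the hit cutoff set in the earlier primary screen, cut at about 19% in these data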
BODIPY interf: optically interferes with 535nm fluorescence in sPLA2 counter-screen. shares compounds with sPLA2-III inh. BODIPY FL product fluorescence interference, QFRET. inhibition, % at 12.2 µM. 2,000 tested, 8.5% active. AID 743282;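 active means average inhibition above the solvent-only control mean plus 3 SD, cut at about 6% in these data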
Large screens that a line does not name were inactive (follow-up assays come after a bar, where shown). Most compounds without a hit are left out; they make up all but 1.9% or so of the library. Unless noted, no stated cut-off is given here; in the data, active means inhibition above about 9.5%; inactive means the rest.

CC12CC[C@H]3[C@@H](CCC4(O)C[C@H](O)CCC34/C=N/NC(=O)c3ccccc3F)C1(O)CCC2C1=CC(=O)OC1 (some centres not stated)	PLCg1 inh 13.0 | PLCgamma1 ctr inactive | PLCb3 confirm inactive
O=C1CC(=O)N(Cc2ccccc2)C(=O)N1	PLCg1 inh 16.1 (no result: procasp7 counter, procasp3 activ) | PLCgamma1 ctr inactive | PLCb3 confirm inactive
O=c1c2ccccc2nc(-c2ccoc2)n1-c1ccccc1Cl	none
Cc1cccc(CS(=O)(=O)Cc2ccc(C(=O)N3CCC4(CC3)OCCO4)o2)c1	PLC-beta3 inh 11.4, PLCg1 inh 13.8 | PLCgamma1 ctr inactive | PLCb3 confirm inactive
CCN1CCN(Cc2cccnc2)CC1	PLCg1 inh 9.7 | PLCgamma1 ctr inactive | PLCb3 confirm inactive
Clc1ccc(CNCCc2ccc3c(c2)OCO3)cc1	none
N#CCC[C@H]1CC[C@]2(CCCN(Cc3ccccn3)C2)O1	none (no result: Arrestin-AP2 inh, procasp7 counter, procasp3 activ)
N=c1c2c(-c3ccccc3)c(-c3ccccc3)n(Cc3ccccc3)c2ncn1C1CCC(O)CC1 (configuration not stated)	none (no result: Arrestin-AP2 inh, procasp7 counter, procasp3 activ)
CCN1CCN(Cc2ccc(OC(F)(F)F)cc2)CC1	none
CCCCOc1ccc(CCN)cc1Cl	none
CC12CC[C@H]3[C@@H](CCC4(O)C[C@H](O)CCC34/C=N/NC(=O)c3ccccc3O)C1(O)CCC2C1=CC(=O)OC1 (some centres not stated)	none
CCOP(=S)(OCC)Oc1cc(C)nc(C(C)C)n1	none (no result: procasp7 counter, procasp3 activ)
CN(C)CC1CSCCC1(O)c1ccccc1Cl (configuration not stated)	PLCg1 inh 9.9 | PLCgamma1 ctr inactive | PLCb3 confirm inactive
Cc1ccc(OCC(=O)N2CCN(CC3CC4C=CC3C4)CC2)cc1 (configuration not stated)	none
CN1CC(C(=O)c2cccs2)C(c2ccc(Cl)cc2)C1 (configuration not stated)	none
CC(C)Oc1ccc(CCN)cc1Cl	sPLA2-III inh 22.5 | hGIII sPLA2 conf inactive | BODIPY interf inactive
CN(C)CC#CCC(O)(c1ccccc1)C1CCCC1 (configuration not stated)	PLC-beta3 inh 12.8 | PLCgamma1 ctr inactive | PLCb3 confirm inactive
O=c1[nH]c2ccccc2c(=O)n1-c1ccc(Cl)cc1Cl	PLC-beta3 inh 11.2 | PLCgamma1 ctr inactive | PLCb3 confirm 14.2
CN1CCN(c2ccc([N+](=O)[O-])c3cccnc23)CC1	none
COc1ccccc1-n1c(-c2ccoc2)nc2ccccc2c1=O	PLC-beta3 inh 10.6 | PLCgamma1 ctr inactive | PLCb3 confirm inactive
NS(=O)(=O)c1nc[nH]c1[N+](=O)[O-]	PLCg1 inh 11.3 (no result: procasp7 counter, procasp3 activ) | PLCgamma1 ctr inactive | PLCb3 confirm inactive
O=C(Cn1cnc2sc3c(c2c1=O)CCCC3)NCCC(=O)N1CCC2(CC1)OCCO2	PLCg1 inh 9.7 | PLCgamma1 ctr inactive | PLCb3 confirm inactive
CC(=O)N1c2ccccc2C(c2ccccc2)=NCC1C(=O)NCc1ccccc1 (configuration not stated)	none (no result: Arrestin-AP2 inh, procasp7 counter, procasp3 activ)
O=C(CN1C(=O)[C@@H](Cc2ccccc2)N=C(c2ccccc2)c2ccccc21)NC1CCCCC1	none (no result: Arrestin-AP2 inh, procasp7 counter, procasp3 activ)
FC(F)(F)c1ccc(CNCCc2ccc3c(c2)OCO3)cc1	PLCg1 inh 10.9 | PLCgamma1 ctr inactive | PLCb3 confirm inactive
O=C1NCN(c2ccccc2)C12CCN(C(c1ccccc1OC(F)(F)F)c1nnnn1C1CCCC1)CC2 (configuration not stated)	PLCg1 inh 10.6 (no result: Arrestin-AP2 inh, procasp7 counter, procasp3 activ) | PLCgamma1 ctr inactive | PLCb3 confirm inactive
CCC(=O)N1CCN(CCN=Cc2c(O)n(C)c(=O)n(C)c2=O)CC1	none
Cc1ccccc1NC(=O)N1Cc2ccccc2-n2nncc2C1	none (no result: Arrestin-AP2 inh, procasp7 counter, procasp3 activ)
Cc1sc2ncn(CC(=O)N3CCC4(CC3)OCCO4)c(=O)c2c1C	none
O=C(COc1ccccc1)N1CCN(CC2CC3C=CC2C3)CC1 (configuration not stated)	PLCg1 inh 16.0 | PLCgamma1 ctr inactive | PLCb3 confirm inactive
Cc1ccccc1CN1Cc2cnnn2-c2ccccc2C1C#N (configuration not stated)	none (no result: procasp7 counter, procasp3 activ)
O=[N+]([O-])c1ccc(NCCO)c2ncccc12	sPLA2-III inh 21.6 | hGIII sPLA2 conf inactive | BODIPY interf inactive
CC(C)C(=O)N1CCN(CCN=Cc2c(O)n(C)c(=O)n(C)c2=O)CC1	PLCg1 inh 11.0 | PLCgamma1 ctr inactive | PLCb3 confirm inactive
CCC(c1nnnn1Cc1ccccc1)N1CCC(n2c(=O)[nH]c3ccccc32)CC1 (configuration not stated)	none (no result: Arrestin-AP2 inh, procasp7 counter, procasp3 activ)
CCC(C)C1NC(=O)C(NC(=O)C(CC(C)C)N(C)C(=O)C2CCCN2C(=O)C(C)O)C(C)OC(=O)C(Cc2ccc(OC)cc2)N(C)C(=O)C2CCCN2C(=O)C(CC(C)C)NC(=O)[C@H](C)C(=O)[C@H](C(C)C)OC(=O)CC1O (some centres not stated)	PLCg1 inh 18.4 (no result: procasp7 counter, procasp3 activ) | PLCgamma1 ctr inactive | PLCb3 confirm inactive
O=C(c1cccs1)C1CN2CCC1CC2 (configuration not stated)	PLCg1 inh 10.2 | PLCgamma1 ctr inactive | PLCb3 confirm inactive
O=C1NCN(c2ccccc2)C12CCN(C(CCc1ccccc1)c1nnnn1C1CCCC1)CC2 (configuration not stated)	PLCg1 inh 11.1 (no result: Arrestin-AP2 inh, procasp7 counter, procasp3 activ) | PLCgamma1 ctr inactive | PLCb3 confirm inactive
CN1C(=O)CCS(=O)(=O)C1c1ccc(Cl)cc1 (configuration not stated)	none (no result: Arrestin-AP2 inh, procasp7 counter, procasp3 activ)
CN1CC[C@@H]2CN[C@H](c3ccccc3Br)C[C@@H]21	none (no result: Arrestin-AP2 inh, procasp7 counter, procasp3 activ)
CN(C)CC1CSCCC1(O)c1ccc(Cl)cc1 (configuration not stated)	none
COC(/C(C)=C/C=C/C(C)=C/c1coc(C)n1)C(C)C1CC(O)C2(C)OC2C=CC(C)C2CC(CC(=O)O2)CC2OC2C(=O)O1 (configuration not stated)	none (no result: procasp7 counter, procasp3 activ)
O=c1[nH]c(=O)n(Cc2ccco2)c(O)c1C=NCc1ccc2c(c1)OCO2	PLCg1 inh 9.7 | PLCgamma1 ctr inactive | PLCb3 confirm inactive
